The target of data set [1] is T1, Amine oxidase [flavin-containing] B (Homo sapiens, UniProt P27338).
T1 sequence (P27338 whole entry): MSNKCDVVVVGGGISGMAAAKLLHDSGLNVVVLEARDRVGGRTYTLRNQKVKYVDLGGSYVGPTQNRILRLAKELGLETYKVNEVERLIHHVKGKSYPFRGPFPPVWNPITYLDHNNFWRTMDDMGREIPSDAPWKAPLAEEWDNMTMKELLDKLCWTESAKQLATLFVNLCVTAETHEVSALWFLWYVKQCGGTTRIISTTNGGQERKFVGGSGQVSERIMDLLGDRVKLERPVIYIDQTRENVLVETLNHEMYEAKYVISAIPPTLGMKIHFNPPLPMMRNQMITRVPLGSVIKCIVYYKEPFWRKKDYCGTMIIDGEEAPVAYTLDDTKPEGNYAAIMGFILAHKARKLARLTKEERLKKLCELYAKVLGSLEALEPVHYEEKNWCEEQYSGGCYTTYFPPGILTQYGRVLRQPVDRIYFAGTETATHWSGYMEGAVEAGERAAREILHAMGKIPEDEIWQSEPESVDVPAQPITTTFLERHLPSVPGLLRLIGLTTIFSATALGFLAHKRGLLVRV
The data set is described as follows: Inhibition of recombinant human MAO-B assessed as oxidation of kynuramine to 4-hydroxyquinoline after 20 mins by spectrofluorometric analysis. The procedure, abridged: (§1)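 Enzyme from insect-cell microsomes expressing recombinant human MAO-A or MAO-B, at 0.0075 mg protein/mL, in 100 mM potassium phosphate pH 7.4 made isotonic with 20.2 mM KCl, with 4% DMSO. Kynuramine was 45 µM for MAO-A and 30 µM for MAO-B. Inhibitor range 0-100 µM, six log-spaced concentrations. Incubated 20 min at 37 °C, stopped with 2N NaOH and centrifuged. 4-Hydroxyquinoline read by fluorescence (ex 310/em 400 nm) against a calibration curve. One-site competition fit; three experiments, mean ± SD.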

In data set [2] the target is T2, Amine oxidase [flavin-containing] A (Homo sapiens, UniProt P21397).
T2 sequence (P21397 whole entry): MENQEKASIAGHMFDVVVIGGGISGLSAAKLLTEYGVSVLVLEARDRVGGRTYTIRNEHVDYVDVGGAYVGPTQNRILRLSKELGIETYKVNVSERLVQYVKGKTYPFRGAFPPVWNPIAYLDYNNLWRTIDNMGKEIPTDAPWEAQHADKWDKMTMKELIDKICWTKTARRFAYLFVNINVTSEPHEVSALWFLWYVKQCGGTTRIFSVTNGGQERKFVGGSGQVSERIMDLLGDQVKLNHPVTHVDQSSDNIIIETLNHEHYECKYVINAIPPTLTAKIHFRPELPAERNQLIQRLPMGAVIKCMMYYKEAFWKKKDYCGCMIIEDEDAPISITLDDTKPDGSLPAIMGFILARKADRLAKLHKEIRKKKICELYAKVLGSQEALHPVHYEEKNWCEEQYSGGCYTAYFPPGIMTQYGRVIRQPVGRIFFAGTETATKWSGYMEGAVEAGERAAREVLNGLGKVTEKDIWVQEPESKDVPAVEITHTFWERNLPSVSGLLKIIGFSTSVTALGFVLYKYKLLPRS
Put plainly: Inhibition of recombinant human MAO-A assessed as oxidation of kynuramine to 4-hydroxyquinoline after 20 mins by spectrofluorometric analysis. The essentials: as §1

Data set [3] has as its target T1, Amine oxidase [flavin-containing] B. The data set is described as follows: Mixed type inhibition of recombinant human MAO-B using kynuramine as substrate by Lineweaver-Burk plot analysis.
For data set [4] the target is unchanged. The data set is described as follows: Reversible inhibition of recombinant human MAO-B assessed as oxidation of kynuramine to 4-hydroxyquinoline at IC50 to 2 times IC50 up to 60 mins by spectrofluorometric analysis. To be noted: 1 h.
For data set [5] the target is unchanged. The data set is described as follows: Competitive inhibition of recombinant human MAO-B using kynuramine as substrate by Lineweaver-Burk plot analysis.

For orientation: IC50 means the concentration at which inhibition is half-maximal. On to `C/C(=N\Nc1nc(C)cs1)c1ccccn1`, for which the IC50 result in data set [1] and in data set [2] was “Not Active” each time.

`C/C(=N\Nc1nc(C)cs1)c1cccnc1`: the IC50 in data set [1] (read-out: IC50) came out at 13.6 µM; in data set [2] (read-out: IC50), 6.91 µM.

In the case of `CCOC(=O)c1csc(N/N=C(\C)c2cccnc2)n1`, the “inhibition (INH)” value in data set [3] and in data set [4] was “Active” throughout. The figures for the IC50 in data set [1] (read-out: IC50) and in data set [2] (read-out: IC50) were 0.0722 µM and 6.57 µM, respectively.

`C/C(=N/Nc1nc(C)cs1)c1ccncc1`: the half-maximal inhibitory concentration (IC50) entry in data set [1] and in data set [2] was “Not Active” each time.

`CCOC(=O)c1csc(N/N=C(\C)c2ccncc2)n1`: the “inhibition (INH)” value in data set [4] and in data set [5] was “Active” throughout. The half-maximal inhibitory concentration (IC50) in data set [1] (read-out: IC50) came to 0.127 µM; in data set [2] (read-out: IC50), 6.63 µM.

Consider `C/C(=N\Nc1nc(-c2ccccc2)cs1)c1ccccn1`, for which the half-maximal inhibitory concentration (IC50) was determined as 3.84 µM in data set [1] (read-out: IC50) and 16.6 µM in data set [2] (read-out: IC50).

Regarding `C/C(=N\Nc1nc(-c2ccccc2)cs1)c1cccnc1`, the IC50 in data set [1] (read-out: IC50) was 0.944 µM; in data set [2] (read-out: IC50) it was 21.3 µM.

Turning to `C/C(=N/Nc1nc(-c2ccccc2)cs1)c1ccncc1`, the “inhibition (INH)” value in data set [4] and in data set [5] was “Active” throughout. Besides, the results for the IC50 in data set [1] (read-out: IC50) and in data set [2] (read-out: IC50) were 0.013 µM and 2.67 µM, respectively.

Consider `CCOC(=O)c1csc(N/N=C(\C)c2ccccn2)n1`, for which the IC50 result in data set [1] and in data set [2] was “Not Active” each time.

These data come from ChEMBL document CHEMBL2407071, “Exploring 4-substituted-2-thiazolylhydrazones from 2-, 3-, and 4-acetylpyridine as selective and reversible hMAO-B inhibitors” (Eur J Med Chem, 2013).
